Test results taken from ChEMBL document CHEMBL3616442, “Unconventional Knoevenagel-type indoles: Synthesis and cell-based studies for the identification of pro-apoptotic agents” (Eur J Med Chem, 2015).

Columns and labels:
MDA-MB-435 = test: Growth inhibition of human MDA-MB-435 cells after 48 hrs by sulforhodamine B assay; type: functional; conditions: MDA-MB-435, 48 h
Outline: (§1)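 NCI 60-cell-line screen. Compounds tested at five 10-fold dilutions from 10^-4 to 10^-8 M. Cells exposed for the last 48 h of a 72 h incubation, growth estimated by sulforhodamine B protein assay. GI50 is the concentration giving 50% growth inhibition. Values beyond the tested range are expressed as greater or lesser than the extreme concentration.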

MCF7 = test: Growth inhibition of human MCF7 cells after 48 hrs by sulforhodamine B assay; type: functional; conditions: MCF7, 48 h; outline: as §1
SK-OV-3 = test: Growth inhibition of human SKOV3 cells after 48 hrs by sulforhodamine B assay; type: functional; conditions: SK-OV-3, 48 h
NCI-H23 = test: Growth inhibition of human NCI-H23 cells after 48 hrs by sulforhodamine B assay; type: functional; conditions: NCI-H23, 48 h; outline: as §1
U-251 = test: Growth inhibition of human U251 cells after 48 hrs by sulforhodamine B assay; type: functional; conditions: U-251, 48 h
[1] = Growth inhibition of human HOP92 cells after 48 hrs by sulforhodamine B assay; type: functional; conditions: HOP-92, 48 h; outline: as §1
SNB-75 = test: Growth inhibition of human SNB75 cells after 48 hrs by sulforhodamine B assay; type: functional; conditions: SNB-75, 48 h
[2] = Growth inhibition of human RPMI8226 cells after 48 hrs by sulforhodamine B assay; type: functional; conditions: RPMI-8226, 48 h
NCI-H522 = test: Growth inhibition of human NCI-H522 cells after 48 hrs by sulforhodamine B assay; type: functional; conditions: NCI-H522, 48 h; outline: as §1
[3] = Growth inhibition of human LOXIMVI cells after 48 hrs by sulforhodamine B assay; type: functional; conditions: LOX IMVI; outline: as §1
PC-3 = test: Growth inhibition of human PC3 cells after 48 hrs by sulforhodamine B assay; type: functional; conditions: PC-3, 48 h
[4] = Growth inhibition of human Hs 578T cells after 48 hrs by sulforhodamine B assay; type: functional; outline: as §1
A549 = test: Growth inhibition of human A549 cells after 48 hrs by sulforhodamine B assay; type: functional; conditions: A549, 48 h; outline: as §1
M14 = test: Growth inhibition of human M14 cells after 48 hrs by sulforhodamine B assay; type: functional; conditions: M14, 48 h; outline: as §1
UACC-62 = test: Growth inhibition of human UACC62 cells after 48 hrs by sulforhodamine B assay; type: functional; conditions: UACC-62, 48 h
MDA-MB-468 = test: Growth inhibition of human MDA-MB-468 cells after 48 hrs by sulforhodamine B assay; type: functional; conditions: MDA-MB-468, 48 h; outline: as §1
SR = test: Growth inhibition of human SR cells after 48 hrs by sulforhodamine B assay; type: functional
HL-60(TB) = test: Growth inhibition of human HL-60(TB) cells after 48 hrs by sulforhodamine B assay; type: functional; conditions: HL-60, 48 h
Outline: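 NCI 60-cell-line screen, HL-60(TB) included. Compound given at five 10-fold dilutions from 10^-4 to 10^-8 M. Cells exposed for the last 48 h of a 72 h incubation. Growth or viability estimated by sulforhodamine B protein assay. GI50 is the concentration giving 50% growth inhibition. Values outside the tested range are reported as greater or less than the highest or lowest concentration.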

K562 = test: Growth inhibition of human K562 cells after 48 hrs by sulforhodamine B assay; type: functional; conditions: K562, 48 h; outline: as §1
OVCAR-4 = test: Growth inhibition of human OVCAR4 cells after 48 hrs by sulforhodamine B assay; type: functional; conditions: OVCAR-4, 48 h; outline: as §1
NCI-H460 = test: Growth inhibition of human NCI-H460 cells after 48 hrs by sulforhodamine B assay; type: functional; conditions: NCI-H460, 48 h; outline: as §1
SK-MEL-5 = test: Growth inhibition of human SK-MEL-5 cells after 48 hrs by sulforhodamine B assay; type: functional; conditions: SK-MEL-5, 48 h
MT4 = test: Antiproliferative activity against human MT4 cells after 96 hrs by MTT assay; type: functional, cell-based; conditions: MT4, 96 h
Outline: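 Exponentially growing MT-4 cells (CD4+ human T-cells carrying integrated HTLV-1 genome), seeded at 1×10^5 cells/mL in RPMI-1640 with 10% FCS and antibiotics. Serial dilutions of compound (DMSO stock 100 mM, diluted in medium), 37 °C, 5% CO₂, 96 h. Viability read by MTT. 50% inhibition versus untreated controls by linear regression. Mean ± SD of three independent determinations.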

KM12 = test: Growth inhibition of human KM12 cells after 48 hrs by sulforhodamine B assay; type: functional; conditions: KM12, 48 h; outline: as §1
T47D = test: Growth inhibition of human T47D cells after 48 hrs by sulforhodamine B assay; type: functional
ACHN = test: Growth inhibition of human ACHN cells after 48 hrs by sulforhodamine B assay; type: functional; outline: as §1
[5] = Growth inhibition of human RXF393 cells after 48 hrs by sulforhodamine B assay; type: functional; conditions: RXF 393, 48 h
[6] = Growth inhibition of human EKVX cells after 48 hrs by sulforhodamine B assay; type: functional; outline: as §1
[7] = Growth inhibition of human COLO205 cells after 48 hrs by sulforhodamine B assay; type: functional; conditions: COLO 205, 48 h; outline: as §1
CAKI-1 = test: Growth inhibition of human CAKI-1 cells after 48 hrs by sulforhodamine B assay; type: functional; conditions: CAKI-1, 48 h; outline: as §1
[8] = Growth inhibition of human SF295 cells after 48 hrs by sulforhodamine B assay; type: functional; conditions: SF-295, 48 h
HCT-116 = test: Growth inhibition of human HCT116 cells after 48 hrs by sulforhodamine B assay; type: functional; conditions: HCT-116, 48 h; outline: as §1
MDA-MB-231 = test: Growth inhibition of human MDA-MB-231 cells after 48 hrs by sulforhodamine B assay; type: functional; conditions: MDA-MB-231, 48 h; outline: as §1
HT-29 = test: Growth inhibition of human HT-29 cells after 48 hrs by sulforhodamine B assay; type: functional; conditions: HT-29, 48 h; outline: as §1
OVCAR-8 = test: Growth inhibition of human OVCAR8 cells after 48 hrs by sulforhodamine B assay; type: functional; conditions: OVCAR-8, 48 h
NCI-H226 = test: Growth inhibition of human NCI-H226 cells after 48 hrs by sulforhodamine B assay; type: functional; conditions: NCI-H226, 48 h; outline: as §1
HCT-15 = test: Growth inhibition of human HCT15 cells after 48 hrs by sulforhodamine B assay; type: functional; conditions: HCT-15, 48 h; outline: as §1
[9] = Growth inhibition of human NCI-ADR-RES cells after 48 hrs by sulforhodamine B assay; type: functional; outline: as §1
A498 = test: Growth inhibition of human A498 cells after 48 hrs by sulforhodamine B assay; type: functional; conditions: A498, 48 h; outline: as §1
TK-10 = test: Growth inhibition of human TK10 cells after 48 hrs by sulforhodamine B assay; type: functional; conditions: TK-10, 48 h
786-0 = test: Growth inhibition of human 786-0 cells after 48 hrs by sulforhodamine B assay; type: functional; conditions: 786-0, 48 h; outline: as §1
DU-145 = test: Growth inhibition of human DU145 cells after 48 hrs by sulforhodamine B assay; type: functional; conditions: DU-145, 48 h; outline: as §1
SK-MEL-28 = test: Growth inhibition of human SK-MEL-28 cells after 48 hrs by sulforhodamine B assay; type: functional; conditions: SK-MEL-28, 48 h
UACC-257 = test: Growth inhibition of human UACC257 cells after 48 hrs by sulforhodamine B assay; type: functional; conditions: UACC-257, 48 h
SK-MEL-2 = test: Growth inhibition of human SK-MEL-2 cells after 48 hrs by sulforhodamine B assay; type: functional; conditions: SK-MEL-2, 48 h
[10] = Growth inhibition of human SF539 cells after 48 hrs by sulforhodamine B assay; type: functional; conditions: SF-539, 48 h
NCI-H322M = test: Growth inhibition of human NCI-H322M cells after 48 hrs by sulforhodamine B assay; type: functional; outline: as §1
IGROV-1 = test: Growth inhibition of human IGROV1 cells after 48 hrs by sulforhodamine B assay; type: functional; conditions: IGROV-1, 48 h; outline: as §1
[11] = Growth inhibition of human BT549 cells after 48 hrs by sulforhodamine B assay; type: functional; conditions: BT-549, 48 h; outline: as §1
HOP-62 = test: Growth inhibition of human HOP62 cells after 48 hrs by sulforhodamine B assay; type: functional; conditions: HOP-62, 48 h; outline: as §1
SF-268 = test: Growth inhibition of human SF268 cells after 48 hrs by sulforhodamine B assay; type: functional; conditions: SF-268, 48 h
SNB-19 = test: Growth inhibition of human SNB19 cells after 48 hrs by sulforhodamine B assay; type: functional; conditions: SNB-19, 48 h
Malme-3M = test: Growth inhibition of human MALME-3M cells after 48 hrs by sulforhodamine B assay; type: functional; outline: as §1
UO-31 = test: Growth inhibition of human UO31 cells after 48 hrs by sulforhodamine B assay; type: functional; conditions: UO-31, 48 h
OVCAR-3 = test: Growth inhibition of human OVCAR3 cells after 48 hrs by sulforhodamine B assay; type: functional; conditions: OVCAR-3, 48 h; outline: as §1
[12] = Growth inhibition of human HCC2998 cells after 48 hrs by sulforhodamine B assay; type: functional; conditions: HCC 2998, 48 h; outline: as §1
SW-620 = test: Growth inhibition of human SW620 cells after 48 hrs by sulforhodamine B assay; type: functional; conditions: SW-620, 48 h
CCRF-CEM = test: Growth inhibition of human CCRF-CEM cells after 48 hrs by sulforhodamine B assay; type: functional; outline: as §1
SN12C = test: Growth inhibition of human SN12C cells after 48 hrs by sulforhodamine B assay; type: functional

O=C(/C(=C\c1c(-c2ccccc2)[nH]c2ccccc12)S(=O)(=O)c1ccccc1)c1ccccc1
GI50 (MDA-MB-435): 3.9 µM
GI50 (MCF7): 5 µM
GI50 (SK-OV-3): 7.6 µM
GI50 (NCI-H23): 9.6 µM
GI50 (U-251): 8.6 µM
GI50 [1]: 5 µM
GI50 (SNB-75): 10.1 µM
GI50 [2]: 7.6 µM
GI50 (NCI-H522): 91.8 µM
GI50 [3]: 74.7 µM
GI50 (PC-3): 5 µM
GI50 [4]: 39.5 µM
GI50 (A549): 35 µM
GI50 (M14): 15.6 µM
GI50 (UACC-62): 9 µM
GI50 (MDA-MB-468): 4.2 µM
GI50 (SR): 9.9 µM
GI50 (HL-60(TB)): 5 µM
GI50 (K562): 6.5 µM
GI50 (OVCAR-4): 6.6 µM
GI50 (NCI-H460): 5.9 µM
GI50 (SK-MEL-5): 9 µM
EC50 (MT4): 3 µM
GI50 (KM12): 5.1 µM
GI50 (T47D): 3.4 µM
GI50 (ACHN): 6.7 µM
GI50 [5]: 97.1 µM
GI50 [6]: 4.6 µM
GI50 [7]: 7.8 µM
GI50 (CAKI-1): 3.1 µM
GI50 [8]: 3.5 µM
GI50 (HCT-116): 4.9 µM

N#C/C(=C\c1c(-c2ccccc2)[nH]c2ccccc12)C(=O)c1ccccc1
GI50 (MDA-MB-231): 13.2 µM
GI50 (HT-29): 3.4 µM
GI50 (MDA-MB-435): 0.37 µM
GI50 (OVCAR-8): 2.2 µM
GI50 (MCF7): 4 µM
GI50 (SK-OV-3): 15.2 µM
GI50 (NCI-H226): 6.8 µM
GI50 (NCI-H23): 16 µM
GI50 (HCT-15): 3.5 µM
GI50 (U-251): 4.7 µM
GI50 [1]: 4.5 µM
GI50 [9]: 3.1 µM
GI50 (SNB-75): 3.2 µM
GI50 [2]: 2.4 µM
GI50 (NCI-H522): 4 µM
GI50 (A498): 15.3 µM
GI50 [3]: 7.4 µM
GI50 (PC-3): 3.5 µM
GI50 [4]: 6.3 µM
GI50 (A549): 7.6 µM
GI50 (TK-10): 11.1 µM
GI50 (M14): 4.8 µM
GI50 (UACC-62): 3.6 µM
GI50 (MDA-MB-468): 5.6 µM
GI50 (786-0): 16.5 µM
GI50 (DU-145): 5.2 µM
GI50 (SK-MEL-28): 12 µM
GI50 (UACC-257): 10.9 µM
GI50 (SK-MEL-2): 35.2 µM
GI50 [10]: 6 µM
GI50 (NCI-H322M): 3.8 µM
GI50 (IGROV-1): 2.5 µM
GI50 (OVCAR-4): 65.3 µM
GI50 [11]: 3 µM
GI50 (HOP-62): 16.3 µM
GI50 (SF-268): 5.7 µM
GI50 (SNB-19): 16.8 µM
GI50 (Malme-3M): 12.3 µM
GI50 (UO-31): 30.5 µM
GI50 (NCI-H460): 4.5 µM
EC50 (MT4): 0.5 µM
GI50 (KM12): 2 µM
GI50 (T47D): 5.3 µM
GI50 (ACHN): 7.2 µM
GI50 [5]: 9.6 µM
GI50 (OVCAR-3): 2.4 µM
GI50 [6]: 10 µM
GI50 [12]: 14.5 µM
GI50 (SW-620): 3 µM
GI50 [7]: 5 µM
GI50 (CCRF-CEM): 7.3 µM
GI50 (SN12C): 5.7 µM
GI50 (CAKI-1): 2.5 µM
GI50 [8]: 3 µM
GI50 (HCT-116): 5.3 µM
